Assay results gathered from unrelated publications.
Protocols differ between the studies behind these lines.
Target: Casein kinase I isoform gamma-1 (CSNK1G1, Homo sapiens, UniProt Q9HCP0)

N#CCCc1ccc2c(c1)-c1[nH]c3ccc([N+](=O)[O-])cc3c1CC(=O)N2  remaining signal (cell-free assay; 0.5 µM): 81.6%
CC(C)(O)c1cncc(-c2nc3ccc(F)cc3n2C2CC2)c1  remaining binding (cell-free assay; competition with immobilised ligand; 1 µM): 100%
Cc1cnc(NC2CCOCC2)nc1-n1cnc(C(=O)NC(CN)c2cc(F)cc(Cl)c2)c1 (centres unmarked)  remaining activity (enzyme activity; inhibitor; radiometric; 1 µM): 66%
COc1cc2ncnc(Nc3ccc(Oc4ccccc4)c(C)c3C)c2cc1OC  inhibition (enzyme activity; inhibitor; 1 µM): 0%
Nc1ncnc2occ(-c3ccc(NC(=O)Nc4cc(C(F)(F)F)ccc4F)cc3)c12  remaining signal (cell-free assay; inhibitor; 20 µM): 18%
COc1cc2c(Nc3ccc(Br)cc3F)ncnc2cc1OCC1CCN(C)CC1  remaining signal (cell-free assay; 0.5 µM): 100%
Cc1sc(C(=O)NC2COC2)cc1-n1cc(NC(=O)Nc2c(F)cccc2Cl)cn1  remaining activity (enzyme activity; inhibitor; 10 µM): 101%
CS(=O)(=O)N1CCCC(NC(=O)[C@H](CCC2CCCCC2)NC(=O)c2ccc(CNc3ncnc4c3nnn4-c3ccccc3)cc2)C1 (some centres unmarked)  remaining binding (cell-free assay; competition with immobilised ligand; 0.1 µM): 100%
CC(C)(C)c1nc(-c2cccc(NS(=O)(=O)c3c(F)cccc3F)c2F)c(-c2ccnc(N)n2)s1  remaining activity (enzyme activity; inhibitor; radiometric; 1 µM): 96%
CN1CC(Oc2cnc(C#N)cc2-c2ccn3nc(NC(=O)C4CC4)cc3c2)C1  inhibition (enzyme activity; inhibitor; 1 µM): -3%
CCC(=O)N[C@@H]1CC[C@H](C(=O)N(C)c2ccc(-c3nc4ccccc4o3)cc2)C1  remaining binding (cell-free assay; competition with immobilised ligand; 1 µM): 100%
c1cnn2ncc(-c3ccnc(N4CCC45COC5)n3)c2c1  remaining binding (binding; 1 µM): 84%
Cc1cc(NC(=O)c2cccc3cc(-c4cccc5[nH]nc(N)c45)ccc23)ccc1F  activity vs control (enzyme activity; inhibitor; 0.1 µM): 90%
O=C1Nc2ccc(Cl)cc2C1=Cc1cc(Cl)c(O)c(Cl)c1  remaining signal (cell-free assay; 0.5 µM): 89%
Cn1nc(C(F)(F)F)cc1-c1cnc(N2CCc3cc(S(=O)(=O)Nc4c(F)cc(Cl)cc4F)cc(N4CCCC4=O)c32)nc1  remaining binding (cell-free assay; competition with immobilised ligand; 1 µM): 100%
Cc1ccc(NC(=O)c2ccc(C)c(C(F)(F)F)c2)cc1C#Cc1nn(C2CCC(O)CC2)c2ncnc(N)c12 (centres unmarked)  remaining signal (cell-free assay; 10 µM): 83%
CNC(=O)c1ccc(Nc2ncc(C(F)(F)F)c(NCc3nccnc3N(C)S(C)(=O)=O)n2)cc1  remaining binding (cell-free assay; competition with immobilised ligand; 0.1 µM): 82%
Cc1ccc(Nc2nccc(N(C)c3ccc4c(C)n(C)nc4c3)n2)cc1S(N)(=O)=O  inhibition (enzyme activity; inhibitor; 0.3 µM): -27%
COc1ccc2cc(OCC3(C(=O)O)CN(C(=O)c4ccc(F)cc4)C3)ccc2c1  remaining binding (cell-free assay; competition with immobilised ligand; 1 µM): 94%
CNC(=O)c1cc(Oc2ccc(NC(=O)Nc3ccc(Cl)c(C(F)(F)F)c3)cc2)ccn1  inhibition (enzyme activity; inhibitor; 10 µM): -13%
